The test system of series [1] is Mus musculus. Briefly: Antiosteoporotic activity in C57BL6/J mouse model of OVX-induced bone loss assessed as trabecular bone volume per tissue volume level in tibial metaphysis at 20 mg/kg, ip QD for 4 weeks by microCT analysis (17.49 +/- 2.91 %). The format is functional.
Series [2] deals with Osteoclast (Homo sapiens). As to the kind of experiment: Inhibition of resorption activity of human peripheral blood cell-derived osteoclasts incubated for 48 hrs by Kossa-staining based assay.
Series [3] concerns Mus musculus. As to the kind of experiment: Antiosteoporotic activity in C57BL6/J mouse model of OVX-induced bone loss assessed as cortical thickness level in tibial diaphysis at 20 mg/kg, ip QD for 4 weeks by microCT analysis (179.27 +/- 7.57 um). It is filed as functional.
Series [4] has as its system Mus musculus. As to the kind of experiment: Antiosteoporotic activity in C57BL6/J mouse model of OVX-induced bone loss assessed as trabecular separation level in femoral metaphysis at 20 mg/kg, ip QD for 4 weeks by histomorphometry (319.80 +/- 106.52 um). The format is functional. A digest of the protocol: (§1)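 OVX mice, 12 weeks old, ip 20 mg/kg q.d. or b.i.d. for 4 weeks in CMC/Tween 80 vehicle. Distal right femur taken day 28. Static trabecular parameters measured on one 4-µm Masson-Goldner trichrome section, ROI 0.75 mm². n=10 per group, 9 in OVX+vehicle.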

Series [5] concerns Mus musculus. As to the kind of experiment: Antiosteoporotic activity in C57BL6/J mouse model of OVX-induced bone loss assessed as degree of anisotropy (range 0-1) level in tibial metaphysis at 20 mg/kg, ip QD for 4 weeks by microCT analysis (0.53 +/- 0.07). It is filed as functional.
For series [6], the system named is Mus musculus. As to the kind of experiment: Antiosteoporotic activity in C57BL6/J mouse model of OVX-induced bone loss assessed as serum CTX-1 level […] at 20 mg/kg, ip BID for 4 weeks (165.38 +/- 54.93 %). The format is functional.
Series [7] deals with Mus musculus. As to the kind of experiment: Antiosteoporotic activity in C57BL6/J mouse model of OVX-induced bone loss assessed as trabecular thickness level in femoral metaphysis at 20 mg/kg, ip BID for 4 weeks by histomorphometry (39.96 +/- 5.42 um). It is filed as functional. A digest of the protocol: as §1
Series [8] in a line: Toxicity in C57BL6/J mouse model of OVX-induced bone loss assessed as effect on bone formation by measuring mineralizing mineral apposition rate level in femoral metaphysis at 20 mg/kg, ip BID for 4 weeks by histomorphometry (1.62 +/ 0.21 um/d (lcm)). It is filed as organism-based. The note with it: in vivo, 672 h.
The nature of series [9]: Toxicity in C57BL6/J mouse model of OVX-induced bone loss assessed as effect on bone formation by measuring osteoblast surface per trabecular bone surface level in femoral metaphysis at 20 mg/kg, ip BID for 4 weeks by histomorphometry (5.03 +/ 2.92 %). The format is organism-based. The note with it: in vivo, 672 h. In short, it runs like this: as §1
The nature of series [10]: Toxicity in C57BL6/J mouse model of OVX-induced bone loss assessed as effect on body weight at 20 mg/kg, IP BID for 4 weeks. It is filed as organism-based. The note with it: in vivo, 672 h. In short, it runs like this: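 Body weight tracked in 12-week-old OVX C57BL6/J mice during 4 weeks of ip 20 mg/kg q.d. or b.i.d. dosing in 0.485% carboxymethylcellulose/3% Tween 80, 10 mL/kg.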

In series [11] the test system is Mus musculus. Briefly: Antiosteoporotic activity in C57BL6/J mouse model of OVX-induced bone loss assessed as structure model index level in tibial metaphysis at 20 mg/kg, ip QD for 4 weeks by microCT analysis (1.92 +/- 0.19). The format is functional. The note with it: dose […].
A short description of series [12]: Toxicity in C57BL6/J mouse model of OVX-induced bone loss assessed as effect on bone formation by measuring mineralizing surface per trabecular bone surface level in femoral metaphysis at 20 mg/kg, ip QD for 4 weeks by histomorphometry (27.90 +/ 8.22 %). It is filed as organism-based. The note with it: in vivo, 672 h.
In series [13] the test system is Mus musculus. As to the kind of experiment: Antiosteoporotic activity in C57BL6/J mouse model of OVX-induced bone loss assessed as trabecular bone volume per tissue volume level in femoral metaphysis at 20 mg/kg, ip QD for 4 weeks by histomorphometry (11.67 +/- 2.37%). It is filed as functional. A digest of the protocol: as §1
A short description of series [14]: Toxicity in C57BL6/J mouse model of OVX-induced bone loss assessed as effect on bone formation by measuring mineralizing mineral apposition rate level in femoral metaphysis at 20 mg/kg, ip QD for 4 weeks by histomorphometry (1.62 +/ 0.21 um/d (lcm)). The format is organism-based. The note with it: in vivo, 672 h.
The subject of series [15] is Mus musculus. Briefly: Antiosteoporotic activity in C57BL6/J mouse model of OVX-induced bone loss assessed as trabecular separation level in femoral metaphysis at 20 mg/kg, ip BID for 4 weeks by histomorphometry (319.80 +/- 106.52 um). It is filed as functional. A digest of the protocol:
as §1

In series [16] the test system is Mus musculus. Briefly: Antiosteoporotic activity in C57BL6/J mouse model of OVX-induced bone loss assessed as trabecular thickness level in femoral metaphysis at 20 mg/kg, ip QD for 4 weeks by histomorphometry (39.96 +/- 5.42 um). The format is functional. In short, it runs like this: as §1
The subject of series [17] is Mus musculus. As to the kind of experiment: Antiosteoporotic activity in C57BL6/J mouse model of OVX-induced bone loss assessed as trabecular number level in femoral metaphysis at 20 mg/kg, ip QD for 4 weeks by histomorphometry (2.99 +/- 0.80 /mm). It is filed as functional. In short, it runs like this: as §1
Series [18] has as its target Dedicator of cytokinesis protein 5 (Homo sapiens, UniProt Q9H7D0). As to the kind of experiment: Inhibition of C-terminal 6-histidine tagged human DOCK5 (1212 to 1642 residues) expressed in Escherichia coli assessed as reduction in nucleotide exchange efficiency at 20 to 60 uM by N-methylanthraniloyl-GDP fluorescence based nucleotide exchange assay. Particulars: dose microM 20-60. In short, it runs like this:
(§2)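 Mant-GDP-loaded His-tagged human RAC1 at 2.0 µM with 100 nM DOCK5 (residues 1212-1642) or TRIOGEF1 (R1232-T1550), both E. coli-expressed. Buffer: 50 mM Tris pH 8, 300 mM NaCl, 2 mM MgCl2, 1 mM DTT, 1% DMSO, 25 °C. Reaction started with 100 µM GTP. Fluorescence decay read at ex 360/em 440 nm, kobs by single-exponential fit, compound at 0, 20 or 60 µM, duplicates, as % of activity.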

For series [19], the system named is Osteoclast (Homo sapiens). As to the kind of experiment: Toxicity in human peripheral blood cell-derived osteoclasts assessed as reduction in osteoclasts number up to 20 uM incubated for 48 hrs by TRAP-staining based assay.
The subject of series [20] is Mus musculus. As to the kind of experiment: Antiosteoporotic activity in C57BL6/J mouse model of OVX-induced bone loss assessed as degree of anisotropy (range 0-1) level in tibial metaphysis at 20 mg/kg, ip BID for 4 weeks by microCT analysis (0.53 +/- 0.07). It is filed as functional.
The target of series [21] is Triple functional domain protein (Homo sapiens) (UniProt O75962). As to the kind of experiment: Inhibition of C-terminal 6-histidine tagged human TRIOGEF1 (R1232 to T1550 residues) expressed in Escherichia coli assessed as reduction in nucleotide exchange efficiency at 20 to 60 uM by N-methylanthraniloyl-GDP fluorescence based nucleotide exchange assay. The note with it: dose microM 20-60. In short, it runs like this:
as §2

A short description of series [22]: Toxicity in C57BL6/J mouse model of OVX-induced bone loss assessed as effect on bone formation by measuring mineralizing surface per trabecular bone surface level in femoral metaphysis at 20 mg/kg, ip BID for 4 weeks by histomorphometry (27.90 +/ 8.22 %). The format is organism-based. Particulars: in vivo, 672 h.

We go through one compound from ChEMBL document CHEMBL4699636, “Novel 2,7-Diazaspiro[4,4]nonane Derivatives to Inhibit Mouse and Human Osteoclast Activities and Prevent Bone Loss in Ovariectomized Mice without Affecting Bone Formation” (J Med Chem, 2020).

Active and inactive are the calls of the source. The calls are words filed in the database; no cut-off is given here.

Chain of Dedicator of cytokinesis protein 5 (Q9H7D0 whole entry, the tested form may be a part): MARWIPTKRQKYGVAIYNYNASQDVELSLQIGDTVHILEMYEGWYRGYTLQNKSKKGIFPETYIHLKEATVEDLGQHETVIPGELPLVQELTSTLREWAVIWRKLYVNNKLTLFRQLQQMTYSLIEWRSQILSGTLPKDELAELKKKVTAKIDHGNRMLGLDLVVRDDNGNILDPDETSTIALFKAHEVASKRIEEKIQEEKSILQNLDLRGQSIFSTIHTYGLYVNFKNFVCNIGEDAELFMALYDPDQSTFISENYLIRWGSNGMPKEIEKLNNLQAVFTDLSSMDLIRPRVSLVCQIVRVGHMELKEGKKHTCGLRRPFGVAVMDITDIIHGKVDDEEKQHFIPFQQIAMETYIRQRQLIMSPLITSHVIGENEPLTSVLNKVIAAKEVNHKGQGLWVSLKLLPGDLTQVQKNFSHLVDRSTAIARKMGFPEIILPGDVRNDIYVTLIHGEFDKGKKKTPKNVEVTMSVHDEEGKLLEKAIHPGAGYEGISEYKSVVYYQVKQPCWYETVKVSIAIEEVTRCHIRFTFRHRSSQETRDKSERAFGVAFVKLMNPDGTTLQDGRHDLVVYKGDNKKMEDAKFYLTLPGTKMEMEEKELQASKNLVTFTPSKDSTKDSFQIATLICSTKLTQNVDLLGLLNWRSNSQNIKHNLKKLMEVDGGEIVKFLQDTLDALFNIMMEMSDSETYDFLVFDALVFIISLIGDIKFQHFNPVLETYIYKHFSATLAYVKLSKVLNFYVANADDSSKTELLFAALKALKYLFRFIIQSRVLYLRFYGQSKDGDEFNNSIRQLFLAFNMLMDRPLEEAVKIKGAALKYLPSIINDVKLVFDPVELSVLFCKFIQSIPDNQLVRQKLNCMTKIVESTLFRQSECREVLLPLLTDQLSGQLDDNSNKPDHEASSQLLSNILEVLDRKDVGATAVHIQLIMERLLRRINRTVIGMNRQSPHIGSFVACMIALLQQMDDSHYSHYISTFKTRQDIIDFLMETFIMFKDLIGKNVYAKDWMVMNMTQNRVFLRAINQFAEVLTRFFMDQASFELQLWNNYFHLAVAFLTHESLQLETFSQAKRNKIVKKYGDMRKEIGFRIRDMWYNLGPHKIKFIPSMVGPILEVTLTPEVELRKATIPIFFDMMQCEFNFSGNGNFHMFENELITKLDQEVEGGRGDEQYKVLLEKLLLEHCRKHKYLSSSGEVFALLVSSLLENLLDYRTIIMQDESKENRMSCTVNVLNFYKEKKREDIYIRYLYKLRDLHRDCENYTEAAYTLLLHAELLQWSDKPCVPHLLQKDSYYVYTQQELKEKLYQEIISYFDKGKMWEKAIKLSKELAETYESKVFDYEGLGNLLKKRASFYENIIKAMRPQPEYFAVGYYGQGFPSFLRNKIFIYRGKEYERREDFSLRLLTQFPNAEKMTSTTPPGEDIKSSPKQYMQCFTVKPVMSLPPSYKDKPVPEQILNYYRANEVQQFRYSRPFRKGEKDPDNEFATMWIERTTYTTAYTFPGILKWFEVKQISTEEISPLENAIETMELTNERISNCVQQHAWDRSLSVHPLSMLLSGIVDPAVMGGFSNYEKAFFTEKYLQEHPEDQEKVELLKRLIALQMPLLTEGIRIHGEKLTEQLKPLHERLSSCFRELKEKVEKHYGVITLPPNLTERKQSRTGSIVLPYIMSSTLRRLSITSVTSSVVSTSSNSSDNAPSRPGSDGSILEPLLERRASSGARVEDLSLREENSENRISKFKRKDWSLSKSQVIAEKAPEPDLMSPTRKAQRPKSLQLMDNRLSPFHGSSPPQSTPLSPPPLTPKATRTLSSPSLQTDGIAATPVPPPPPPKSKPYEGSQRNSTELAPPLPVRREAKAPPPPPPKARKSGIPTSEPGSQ

`O=S1(=O)N(c2ccccc2)C[C@H](O)[C@]12CCN(Cc1ccc(Cl)cc1)C2` (racemic): the Activity came out at 19.48% in series [1]; 187.72 um in series [3]; 318.42 um in series [4]; 112.71% in [6]; 47.2 µm in series [7]; 1.65 micrometer/day in [8]. In addition, the Activity in series [9] is reported as 4.01%; in series [10], “Non-Toxic”; in series [12] it was 27.7%; in series [13], 12.02%; in [14], 1.82 micrometer/day; in series [15], 251.29 um. Moreover, the Activity was 41.8 µm in series [16], 2.83 /millimeter in series [17], “Non-Toxic” in series [19] and 26.07% in series [22]. In [2], the IC50 is 3.44 µM. In addition, the Activity_index in [5] came to 0.5; in series [11], 1.88; in series [20] it was 0.45. Besides, in series [18], the inhibition came to 45%. Moreover, the inhibition entry in series [21] was “inactive”.

A word on the IC50: it is the concentration needed to halve the response being measured. Lower therefore signals greater potency in that assay. The term inhibition denotes the relative decrease from the control value, in per cent.
